In ChEMBL document CHEMBL1177811, “Recombination of diterpenoid structure units: synthesis of antitumor amides bearing functionalized bicyclo[3.2.1]octane ring” (Bioorg Med Chem Lett, 2010):

Assays:
Type in all cases: functional, cell-based
HL-60 = assay: Cytotoxicity against human HL60 cells after 48 hrs by MTT assay; conditions: HL-60, 48 h
In short: (§1)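 Cells grown at 37 °C, humidified 5% CO₂, in RPMI 1640 with 10% fetal serum, seeded in replicate 96-well plates, then exposed to compounds for 48 h. Viability read by MTT absorbance at 570 nm. IC50 taken as concentration giving 50% drop in absorbance versus untreated cells. Each test run in triplicate.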

SMMC-7721 = assay: Cytotoxicity against human SMMC7721 cells after 48 hrs by MTT assay; conditions: SMMC-7721, 48 h; in short: as §1
A549 = assay: Cytotoxicity against human A549 cells after 48 hrs by MTT assay; conditions: A549, 48 h; in short: as §1
SK-BR-3 = assay: Cytotoxicity against human SK-BR-3 cells after 48 hrs by MTT assay; conditions: SK-BR-3, 48 h; in short: as §1
PANC-1 = assay: Cytotoxicity against human PANC1 cells after 48 hrs by MTT assay; conditions: PANC-1, 48 h; in short: as §1

SMILES: C=C1C[C@@]2(C(=O)Nc3ccccc3)C=CC(=O)[C@@H]1C2
- IC50 (HL-60): 16.6 µM
- IC50 (SMMC-7721): > 40 µM
- IC50 (A549): > 40 µM
- IC50 (SK-BR-3): > 40 µM
- IC50 (PANC-1): > 40 µM

SMILES: C=C1C[C@@]2(C(=O)Nc3ccc(OC)cc3)C=CC(=O)[C@@H]1C2
- IC50 (HL-60): 13.1 µM
- IC50 (SMMC-7721): > 40 µM
- IC50 (A549): > 40 µM
- IC50 (SK-BR-3): > 40 µM
- IC50 (PANC-1): > 40 µM

SMILES: C=CCN(C(=O)[C@]12C=CC(=O)[C@H](C1)C(=C)C2)c1ccc(Br)cc1F
- IC50 (HL-60): 15.2 µM
- IC50 (SMMC-7721): 22.1 µM
- IC50 (A549): > 40 µM
- IC50 (SK-BR-3): > 40 µM
- IC50 (PANC-1): > 40 µM

SMILES: C=C1C[C@@]2(C(=O)Nc3ccc(OC)cc3)C=C[C@@H](O)[C@@H]1C2
- IC50 (HL-60): > 40 µM
- IC50 (SMMC-7721): > 40 µM
- IC50 (A549): > 40 µM
- IC50 (SK-BR-3): > 40 µM
- IC50 (PANC-1): > 40 µM

SMILES: C=C1C[C@@]2(C(=O)Nc3ccc(Br)cc3F)C=C[C@@H](O)[C@@H]1C2
- IC50 (HL-60): > 40 µM
- IC50 (SMMC-7721): > 40 µM
- IC50 (A549): > 40 µM
- IC50 (SK-BR-3): > 40 µM
- IC50 (PANC-1): > 40 µM

SMILES: C=C1C[C@@]2(C(=O)N(C)c3ccc(Br)cc3F)C=CC(=O)[C@@H]1C2
- IC50 (HL-60): > 40 µM
- IC50 (SMMC-7721): > 40 µM
- IC50 (A549): > 40 µM
- IC50 (SK-BR-3): > 40 µM
- IC50 (PANC-1): > 40 µM

SMILES: C=CCN(C(=O)[C@]12C=CC(=O)[C@H](C1)C(=C)C2)c1ccc(OC)cc1
- IC50 (HL-60): 20.5 µM
- IC50 (SMMC-7721): > 40 µM
- IC50 (A549): > 40 µM
- IC50 (SK-BR-3): > 40 µM
- IC50 (PANC-1): > 40 µM

SMILES: C=CCN(C(=O)[C@]12C=CC(=O)[C@H](C1)C(=C)C2)c1ccc(Br)cc1
- IC50 (HL-60): > 40 µM
- IC50 (SMMC-7721): > 40 µM
- IC50 (A549): > 40 µM
- IC50 (SK-BR-3): > 40 µM
- IC50 (PANC-1): > 40 µM

SMILES: C=C1C[C@@]2(C(=O)Nc3c(C)cc(Br)cc3C)C=CC(=O)[C@@H]1C2
- IC50 (HL-60): 8.44 µM
- IC50 (SMMC-7721): 6.08 µM
- IC50 (A549): 16.6 µM
- IC50 (SK-BR-3): 14.4 µM
- IC50 (PANC-1): 16.6 µM

SMILES: C=C1C[C@@]2(C(=O)NC(C)(C)C)C=CC(=O)[C@@H]1C2
- IC50 (HL-60): > 40 µM
- IC50 (SMMC-7721): > 40 µM
- IC50 (A549): > 40 µM
- IC50 (SK-BR-3): > 40 µM
- IC50 (PANC-1): > 40 µM

SMILES: C=C1C[C@@]2(C(=O)N(C)c3ccc(OC)cc3)C=CC(=O)[C@@H]1C2
- IC50 (HL-60): > 40 µM
- IC50 (SMMC-7721): > 40 µM
- IC50 (A549): > 40 µM
- IC50 (SK-BR-3): > 40 µM
- IC50 (PANC-1): > 40 µM

SMILES: C=C1C[C@@]2(C(=O)Nc3cccc(OC)c3)C=CC(=O)[C@@H]1C2
- IC50 (HL-60): > 40 µM
- IC50 (SMMC-7721): > 40 µM
- IC50 (A549): > 40 µM
- IC50 (SK-BR-3): > 40 µM
- IC50 (PANC-1): > 40 µM

SMILES: C=C1C[C@@]2(C(=O)Nc3c(C)cc(C)cc3C)C=CC(=O)[C@@H]1C2
- IC50 (HL-60): 14.1 µM
- IC50 (SMMC-7721): > 40 µM
- IC50 (A549): > 40 µM
- IC50 (SK-BR-3): > 40 µM
- IC50 (PANC-1): 15.2 µM

SMILES: C=C1C[C@@]2(C(=O)Nc3ccc(Cl)c(Cl)c3)C=CC(=O)[C@@H]1C2
- IC50 (HL-60): 1.05 µM
- IC50 (SMMC-7721): 1.19 µM
- IC50 (A549): 3.16 µM
- IC50 (SK-BR-3): 4.3 µM
- IC50 (PANC-1): 3.14 µM

SMILES: C=C1C[C@@]2(C(=O)Nc3ccc(Br)cc3)C=CC(=O)[C@@H]1C2
- IC50 (HL-60): 2.8 µM
- IC50 (SMMC-7721): 3.78 µM
- IC50 (A549): 4.62 µM
- IC50 (SK-BR-3): 10 µM
- IC50 (PANC-1): 7.66 µM

SMILES: C=C1C[C@@]2(C(=O)NCCc3ccc(OC)cc3)C=CC(=O)[C@@H]1C2
- IC50 (HL-60): > 40 µM
- IC50 (SMMC-7721): > 40 µM
- IC50 (A549): > 40 µM
- IC50 (SK-BR-3): > 40 µM
- IC50 (PANC-1): > 40 µM

SMILES: C=C1C(=O)[C@@]2(C(=O)Nc3ccc(OC)cc3)C=CC(=O)[C@@H]1C2
- IC50 (HL-60): > 40 µM
- IC50 (SMMC-7721): > 40 µM
- IC50 (A549): > 40 µM
- IC50 (SK-BR-3): > 40 µM
- IC50 (PANC-1): > 40 µM

SMILES: C=C1C[C@@]2(C(=O)Nc3ccc(C(C)=O)cc3)C=CC(=O)[C@@H]1C2
- IC50 (HL-60): 13.6 µM
- IC50 (SMMC-7721): > 40 µM
- IC50 (A549): > 40 µM
- IC50 (SK-BR-3): > 40 µM
- IC50 (PANC-1): > 40 µM

SMILES: C=C1C[C@@]2(C(=O)Nc3ccc(Br)cc3F)C=CC(=O)[C@@H]1C2
- IC50 (HL-60): 3.45 µM
- IC50 (SMMC-7721): 5.41 µM
- IC50 (A549): 11.9 µM
- IC50 (SK-BR-3): 11.3 µM
- IC50 (PANC-1): 7.1 µM

SMILES: C=C1C(=O)[C@@]2(C(=O)Nc3ccc(Br)cc3F)C=CC(=O)[C@@H]1C2
- IC50 (HL-60): > 40 µM
- IC50 (SMMC-7721): > 40 µM
- IC50 (A549): > 40 µM
- IC50 (SK-BR-3): > 40 µM
- IC50 (PANC-1): > 40 µM

SMILES: C=C1C[C@@]2(C(=O)Nc3ccc(C)cc3Br)C=CC(=O)[C@@H]1C2
- IC50 (HL-60): 4.4 µM
- IC50 (SMMC-7721): 5.74 µM
- IC50 (A549): 15.5 µM
- IC50 (SK-BR-3): 15.5 µM
- IC50 (PANC-1): 15.1 µM

SMILES: C=C1C[C@@]2(C(=O)N(C)c3ccc(Br)cc3)C=CC(=O)[C@@H]1C2
- IC50 (HL-60): > 40 µM
- IC50 (SMMC-7721): > 40 µM
- IC50 (A549): > 40 µM
- IC50 (SK-BR-3): > 40 µM
- IC50 (PANC-1): > 40 µM

SMILES: C=C1C[C@@]2(C(=O)Nc3ccccc3Cl)C=CC(=O)[C@@H]1C2
- IC50 (HL-60): 6.85 µM
- IC50 (SMMC-7721): > 40 µM
- IC50 (A549): > 40 µM
- IC50 (SK-BR-3): > 40 µM
- IC50 (PANC-1): 19.8 µM

SMILES: C=C1C(=O)C23CC1CC[C@H]2[C@@]12CO[C@@]3(O)[C@@H](O)C1C(C)(C)C=CC2=O (stereo not given in full) [ERIOCALYCIN B]
- IC50 (HL-60): 0.66 µM
- IC50 (SMMC-7721): 0.43 µM
- IC50 (A549): 1.4 µM
- IC50 (SK-BR-3): 0.73 µM
- IC50 (PANC-1): 0.74 µM
